Here are results for ten compounds from ChEMBL document CHEMBL2321729, “Identification of acidic heterocycle-substituted 1H-pyrazolo[3,4-b]pyridines as soluble guanylate cyclase stimulators” (Bioorg Med Chem Lett, 2013).

In brackets after ≈: the same amount, converted by molar mass.

The nature of data set [1]: Stimulation of soluble guanylate cyclase activity in pre-contracted rabbit aortic rings assessed as inhibition of vasoconstriction. The settings on record: Oryctolagus cuniculus. The method, boiled down: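 Relaxation of rabbit aortic rings that were pre-contracted before exposure. IC50 given as the mean of three experiments.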
The test system of the next data set is Liver microsomes. As to the kind of experiment: Stability of the compound in rat liver microsomes. It counts as ADME, Microsome. The method, boiled down:
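Bioavailability (Fmax) predicted from incubation with rat liver microsomes.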
(In general: Liver microsomes are vesicles of endoplasmic reticulum, rich in cytochrome P450 enzymes.)

Data set [2] in a line: Pseudo-thermodynamic solubility of the compound at pH 6.5. It is filed as physicochemical. Conditions: buffer, read-out: Therm_solubility. A digest of the protocol: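 Pseudo-thermodynamic solubility measured at pH 6.5.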
The next data set relates to Hepatocyte. Description: Stability of the compound in rat liver hepatocytes. It is filed as ADME, cell-based. The method, boiled down:
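Bioavailability (Fmax) predicted from incubation with rat liver hepatocytes.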

A short description of data set [3]: Oral bioavailability in Wistar rat at 0.3 mg/kg. The settings on record: in vivo. It counts as ADME, organism-based. The method, boiled down:
(§1)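 Wistar rats given 0.3 mg/kg as an intravenous bolus and by oral gavage, formulated in EtOH/PEG400/H₂O; mean values. AUC_norm was calculated from the concentration–time curve after the intravenous dose. Clearance was taken as total plasma (or total blood) clearance. Mean residence time, half-life and oral bioavailability were also derived.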

The nature of data set [4]: Total blood clearance in Wistar rat at 0.3 mg/kg, iv and 0.3 mg/kg, po. It counts as ADME, organism-based. The settings on record: whole blood. A digest of the protocol: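 Wistar rats received 0.3 mg/kg by intravenous bolus and by oral gavage, vehicle EtOH/PEG400/H₂O. Total blood clearance was reported as the mean value from these administrations.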
A short description of data set [5]: Half life in Wistar rat at 0.3 mg/kg, iv and 0.3 mg/kg, po. The settings on record: in vivo. It counts as ADME, organism-based. A digest of the protocol:
as §1

Data set [6] concerns Rattus norvegicus. As to the kind of experiment: Dose normalized AUC in Wistar rat at 0.3 mg/kg, iv. The arrangement: dose 0.3 mg/kg, route intravenous. Conditions: in vivo. It is filed as ADME, organism-based. A digest of the protocol:
as §1

A short description of data set [7]: Total plasma clearance in Wistar rat at 0.3 mg/kg, iv and 0.3 mg/kg, po. It is filed as ADME, organism-based. The method, boiled down:
as §1

The test system of data set [8] is Rattus norvegicus. As to the kind of experiment: Antihypertensive activity in po dosed spontaneously hypertensive rat assessed as reduction of blood pressure measured up to 24 hrs. It is filed as functional, organism-based. A digest of the protocol: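 Oral gavage at 0 h in spontaneously hypertensive rats; controls given vehicle. Blood pressure expressed as a percentage of initial values (131–142 mmHg). Mean of 6–12 animals.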

Data set [9] in a line: Mean residence time in Wistar rat at 0.3 mg/kg, iv and 0.3 mg/kg, po. It is filed as ADME, organism-based. The settings on record: in vivo. A digest of the protocol:
as §1

Regarding `O=c1[nH]nc(-c2nn(Cc3ccccc3F)c3ncccc23)o1`, the half-inhibitory concentration (IC50) (commonly the concentration that gives 50% inhibition) in [1] came to 0.61 µM. Also, in the data set on Liver microsomes, the Stability is 59%. For the same compound, in [2], the solubility thermodynamic was 0.01 mg/mL (≈ 32.1 µM).
In the data set with Hepatocyte, `O=c1[nH]nc(-c2nn(Cc3ccccc3F)c3ncccc23)[nH]1` returned a Stability of 59%. The IC50 in [1] is 3.1 µM. The solubility thermodynamic in data set [2] is 0.016 mg/mL (≈ 51.6 µM).
Regarding `Nc1nc(-c2nn(Cc3ccccc3F)c3ncccc23)nc(N)c1N1CCOCC1`, the bioavailability (as a rule, the share of a dose that reaches the circulation, judged against a reference dose that is usually intravenous) in [3] stood at 25%. Also, the clearance in data set [4] was 4.5 L/h/kg. Besides, the Stability with Hepatocyte was 76%. The half-inhibitory concentration (IC50) in data set [1] is 0.1 µM. Moreover, the half-life (usually the time in which the quantity being followed falls by half) in data set [5] is 1.2 h. This compound gave an AUC/dose in the data set on Rattus norvegicus [6] of 0.32 kg·h/L.
For `Fc1ccccc1Cn1nc(-c2noc(=S)[nH]2)c2cccnc21`, in the data set on Hepatocyte, the Stability came out at 69%. The IC50 in data set [1] turned out to be 1.1 µM. For the same compound, in data set [2], the solubility thermodynamic worked out at 0.28 mg/mL (≈ 855 µM).
The compound `O=c1[nH]c(-c2nn(Cc3ccccc3F)c3ncccc23)nn1CC(F)(F)F` came in with a Stability in the data set with Hepatocyte of 91%. The IC50 in data set [1] was found to be 0.61 µM.
Turning to `Cn1nc(-c2nn(Cc3ccccc3F)c3ncccc23)[nH]c1=O`, the Stability in the data set with Hepatocyte was 74%. Besides, in data set [1], the IC50 turned out to be 0.87 µM. Also, the solubility thermodynamic in data set [2] worked out at 0.004 mg/mL (≈ 12.3 µM).
In data set [3], `Fc1ccccc1Cn1nc(-c2nnn[nH]2)c2cccnc21` returned a bioavailability of 94%. The same compound gave a clearance in data set [7] of 0.28 L/h/kg. In the data set with Hepatocyte, the Stability was determined as 100%. Further, in [1], the half-maximal inhibitory concentration (IC50) was 8.6 µM. Moreover, in data set [5], the half-life was 2.4 h. For the same compound, in data set [2], the solubility thermodynamic came to 0.15 mg/mL (≈ 508 µM). The compound also returned an AUC/dose in the data set on Rattus norvegicus [6] of 3.63 kg·h/L.
Regarding `O=c1[nH]c(-c2nn(Cc3ccccc3F)c3ncccc23)ns1`, the Stability in the data set with Hepatocyte worked out at 90%. In addition, the half-inhibitory concentration (IC50) in data set [1] was 0.52 µM. Moreover, in data set [2], the solubility thermodynamic is 0.011 mg/mL (≈ 33.6 µM).
With `O=c1[nH]c(-c2nn(Cc3ccccc3F)c3ncccc23)no1`, in the data set on Rattus norvegicus [8], the Activity result was “Dose-dependent effect”. In data set [3], this compound registered a bioavailability of 75%. The compound also gave a clearance in data set [4] of 0.7 L/h/kg. Further, in the data set on Hepatocyte, the Stability stood at 98%. In data set [1], the IC50 is 1.26 µM. The compound also had a half-life in data set [5] of 1.4 h. Besides, in [2], the solubility thermodynamic turned out to be 0.32 mg/mL (≈ 1030 µM). For the same compound, the MRT (as a rule, the average time that molecules of a dose stay in the body) in data set [9] came to 1.9 h. The AUC/dose in the data set with Rattus norvegicus [6] came out at 2.79 kg·h/L.
On to `CCn1nc(-c2nn(Cc3ccccc3F)c3ncccc23)[nH]c1=O`, for which the Stability in the data set with Hepatocyte was 69%. For the same compound, the IC50 in data set [1] was determined as 0.73 µM.
